Reference: ChEMBL document CHEMBL1127826, “Inhibitors of acyl-CoA:cholesterol acyltransferase (ACAT). 7. Development of a series of substituted N-phenyl-N'-[(1-phenylcyclopentyl)methyl]ureas with enhanced hypocholesterolemic activity” (J Med Chem, 1994)

Experiments:
[1] = tested on: Rattus norvegicus; assay: Compound was evaluated in experiment 1 for Total cholesterol at 1.0 (mg/kg) dose; format: functional; set-up: unit not given beside the values
How it was run: (§1)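 Chronic model in male Sprague-Dawley rats (200-225 g). Rats were fed chow with peanut oil 5.5%, cholesterol 1.5% and cholic acid ad libitum for 2 weeks. Test article was given by gavage once daily (morning) in the second week, as a CMC/Tween aqueous suspension. Blood was taken by cardiac puncture under ether 24 h after the last dose. Plasma total, HDL and nonHDL cholesterol were measured with an Abbott VP analyzer using dextran sulfate precipitation, reported as mg/dL and % change from control. Controls were cholesterol-fed rats and rats switched to chow in week 2.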

[2] = tested on: Rattus norvegicus; assay: Compound was evaluated in experiment 1 for change in non High density lipoprotein at the doses at 1.0 (mg/kg) dose; format: functional; how it was run: as §1
[3] = tested on: Rattus norvegicus; assay: Compound was evaluated in experiment 1 for Change in total cholesterol at 10 (mg/kg) dose; format: functional; how it was run: as §1
[4] = tested on: Rattus norvegicus; assay: Compound was evaluated in experiment 1 for non High density lipoproteins at 0.3 (mg/kg) dose; format: functional; how it was run: as §1
[5] = tested on: Rattus norvegicus; assay: Compound was evaluated in experiment 1 for Total cholesterol at 10 (mg/kg) dose; format: functional; set-up: unit not given beside the values; how it was run: as §1
[6] = tested on: Rattus norvegicus; assay: Compound was evaluated in experiment 1 for High density lipoproteins at 3.0 (mg/kg) dose; format: functional; how it was run: as §1
[7] = tested on: Rattus norvegicus; assay: Compound was evaluated in experiment 1 for Change in total cholesterol at 0.3 (mg/kg) dose; format: functional; how it was run: as §1
[8] = tested on: Rattus norvegicus; assay: Compound was evaluated in experiment 1 for Change in High density lipoproteins at 3.0 (mg/kg) dose; format: functional; how it was run: as §1
[9] = Compound was evaluated for the distribution coefficient at pH 7.4; format: physicochemical; conditions: octanol/water
[10] = tested on: Rattus norvegicus; assay: Compound was evaluated in experiment 1 for change in non High density lipoprotein at the doses at 10 (mg/kg) dose; format: functional; how it was run: as §1
[11] = tested on: Rattus norvegicus; assay: Compound was evaluated for the percentage change in total cholesterol in peanut oil (5.5%)-cholic acid (0.3%)-cholesterol (1.5%)-fed rats at 30 mg/kg; format: functional
[12] = tested on: Rattus norvegicus; assay: Compound was evaluated in experiment 1 for Change in total cholesterol at 1.0 (mg/kg) dose; format: functional; how it was run: as §1
[13] = biological target: T1, Acyl-CoA:cholesterol acyltransferase (Oryctolagus cuniculus, UniProt Q95214); assay: Tested for in vitro inhibition against Acyl coenzyme A:cholesterol acyltransferase of intestinal microsomes in cholesterol-fed rabbits; set-up: species or system Microsome
T1 sequence (Q95214 whole entry): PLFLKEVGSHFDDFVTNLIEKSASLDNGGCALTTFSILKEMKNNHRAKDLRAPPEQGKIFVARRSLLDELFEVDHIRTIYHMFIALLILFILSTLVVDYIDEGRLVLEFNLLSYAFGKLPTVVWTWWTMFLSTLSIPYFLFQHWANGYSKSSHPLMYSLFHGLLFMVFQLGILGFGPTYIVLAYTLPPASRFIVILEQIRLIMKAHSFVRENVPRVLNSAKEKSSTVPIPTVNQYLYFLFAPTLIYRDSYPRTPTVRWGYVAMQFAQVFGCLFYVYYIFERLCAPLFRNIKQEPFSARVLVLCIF
How it was run: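 Microsomes were prepared from intestine of cholesterol-fed rabbits. ACAT activity was measured using [1-14C]oleoyl-CoA as substrate. Each determination was run in triplicate.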

[14] = tested on: Rattus norvegicus; assay: Compound was evaluated in experiment 1 for Change in total cholesterol at 3.0 (mg/kg) dose; format: functional; how it was run: as §1
[15] = tested on: Rattus norvegicus; assay: Compound was evaluated in experiment 1 for Total cholesterol at 3.0 (mg/kg) dose; format: functional; set-up: unit not given beside the values; how it was run: as §1
[16] = tested on: Rattus norvegicus; assay: Compound was evaluated in experiment 1 for change in non High density lipoprotein at the doses at 3.0 (mg/kg) dose; format: functional; how it was run: as §1
[17] = tested on: Rattus norvegicus; assay: Compound was evaluated in experiment 1 for non High density lipoproteins at 10 (mg/kg) dose; format: functional; how it was run: as §1
[18] = tested on: Rattus norvegicus; assay: Compound was evaluated in experiment 1 for Change in High density lipoproteins at 10 (mg/kg) dose; format: functional; how it was run: as §1
[19] = tested on: Rattus norvegicus; assay: Compound was evaluated in experiment 1 for Total cholesterol at 0.3 (mg/kg) dose; format: functional; set-up: unit not given beside the values; how it was run: as §1
[20] = tested on: Rattus norvegicus; assay: Compound was evaluated in experiment 1 for High density lipoproteins at 10 (mg/kg) dose; format: functional; how it was run: as §1
[21] = tested on: Rattus norvegicus; assay: Compound was evaluated in experiment 1 for non High density lipoproteins at 1.0 (mg/kg) dose; format: functional; how it was run: as §1
[22] = tested on: Rattus norvegicus; assay: Compound was evaluated in experiment 1 for Change in High density lipoproteins at 1.0 (mg/kg) dose; format: functional; how it was run: as §1
[23] = tested on: Rattus norvegicus; assay: Compound was evaluated in experiment 1 for High density lipoproteins at 1.0 (mg/kg) dose; format: functional; how it was run: as §1
[24] = tested on: Rattus norvegicus; assay: Compound was evaluated in experiment 1 for High density lipoproteins at 0.3 (mg/kg) dose; format: functional; how it was run: as §1
[25] = tested on: Rattus norvegicus; assay: Compound was evaluated in experiment 1 for non High density lipoproteins at 3.0(mg/kg) dose; format: functional; how it was run: as §1
[26] = tested on: Rattus norvegicus; assay: Compound was evaluated in experiment 1 for Change in High density lipoproteins at 0.3 (mg/kg) dose; format: functional; how it was run: as §1
[27] = species: Rattus norvegicus; assay: Percent change in total cholesterol in peanut oil (5.5%)-, cholic acid (0.3%)-, Cholesterol (1.5%)-fed rats after a single dose.; format: functional
How it was run: (§2)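 Male Sprague-Dawley rats (200-225 g), n=5-7/group, given a single oral dose at 4 p.m. as a suspension in 1.5% CMC/0.2% Tween-20 in water (50 mg/kg); controls received vehicle alone. The rats then had free access to chow with peanut oil, cholesterol and cholic acid. At 8 a.m. next day they were bled by cardiac puncture under ether, and serum total cholesterol was measured as % change versus controls (unpaired two-tailed t-test).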

[28] = tested on: Rattus norvegicus; assay: Compound was evaluated in experiment 1 for change in non High density lipoprotein at the doses at 0.3 (mg/kg) dose; format: functional; how it was run: as §1
[29] = tested on: Rattus norvegicus; assay: Compound was evaluated in experiment 2 for Change in total cholesterol at 1 (mg/kg) dose; N/C denotes 'No change'; format: functional, organism-based; how it was run: as §1
[30] = tested on: Rattus norvegicus; assay: Compound was evaluated in experiment 2 for change in non High density lipoprotein at the doses at 1 (mg/kg) dose; format: functional, organism-based; how it was run: as §1
[31] = Solubility at pH 7.4; format: physicochemical; conditions: buffer
[32] = tested on: Rattus norvegicus; assay: Compound was evaluated for % reduction in plasma cholesterol in cholesterol fed rats at a dose of 25 mg/kg; format: functional
How it was run: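 Male Sprague-Dawley rats on a cholesterol-enriched diet. Dosing was either by gavage as a suspension in 1.5% carboxymethylcellulose/0.2% Tween-20 in water or in oleic acid, or given as a diet admixture. Result is % reduction in plasma cholesterol versus untreated controls given the same mode and vehicle. Significance threshold p < 0.05.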

[33] = Solubility at pH 4.0; format: physicochemical; conditions: buffer
[34] = species: Rattus norvegicus; assay: Percent change in total cholesterol in peanut oil (5.5%) - cholic acid (0.3%) - Cholesterol (1.5%) fed rates after a single dose; format: functional; how it was run: as §2
[35] = Solubility at 0.1 N HCl; format: physicochemical; conditions: read-out: S
[36] = Compound was evaluated for the distribution coefficient at pH 4.0; format: physicochemical; conditions: octanol/water
[37] = Compound was evaluated for the distribution coefficient at pH 1.0; format: physicochemical; conditions: octanol/water

Row | SMILES | TC [1] | Change non HDL-C [2] [%] | Change TC [3] [%] | Non-HDL-C [4] | TC [5] | HDL-C [6] | Change TC [7] [%] | Change HDL -C [8] [%] | logD ([9]; read-out: logD) | Change non HDL-C [10] [%] | Delta TC [11] [%] | Change TC [12] [%] | Change TC [14] [%] | TC [15] | Change non HDL-C [16] [%] | Non-HDL-C [17] | Change HDL -C [18] [%] | TC [19] | HDL-C [20] | Delta TC [27] [%] | also measured
1 | CCCCN(CCCC)Cc1cccc(C2(CNC(=O)Nc3c(C(C)C)cccc3C(C)C)CCCC2)c1 | 276 | -12 | -4 | 258 | 302 | 12 | -14 | 8 | 6.05 | -3 | -63 | -12 | -34 | 206 | -36 | 293 | -21 | 271 | 9 | -25 | IC50 [13]: 16 nM; Non-HDL-C [21]: 266; Change HDL -C [22]: -16%; HDL-C [23]: 10; HDL-C [24]: 12; Non-HDL-C [25]: 194; Change HDL -C [26]: 16%; Change non HDL-C [28]: -15%
2 | CC(C)c1cccc(C(C)C)c1NC(=O)NCC1(c2cccc(CN(C)C)c2)CCCC1 | – | – | – | – | – | – | – | – | – | – | – | – | – | – | – | – | – | – | – | – | Change TC [29]: No change; Change non HDL-C [30]: No change
3 | CC(C)c1cccc(C(C)C)c1NC(=O)NCC1(c2cccc(CN3CCOCC3)c2)CCCC1 | 273 | -14 | -63 | 224 | 118 | 16 | -24 | 40 | 4.37 | -71 | -70 | -13 | -31 | 218 | -33 | 84 | 162 | 237 | 30 | -47 | Non-HDL-C [21]: 260; Change HDL -C [22]: 10%; HDL-C [23]: 13; HDL-C [24]: 14; Non-HDL-C [25]: 202; Change HDL -C [26]: 16%; Change non HDL-C [28]: -26%
4 | CC(C)c1cccc(C(C)C)c1NC(=O)NCC1(c2ccccc2)CCCC1 | – | – | – | – | – | – | – | – | – | – | – | – | – | – | – | – | – | – | – | – | solubility [31]: < 1 µg/mL; Reduction [32]: 59%; solubility [33]: < 1 µg/mL; logD [9]: 5.16; Delta TC [34]: -38%; solubility [35]: < 1 µg/mL
5 | CC(C)c1cccc(C(C)C)c1NC(=O)NCC1(c2ccc(N(C)C)cc2)CCCC1 [NEVANIMIBE] | – | – | – | – | – | – | – | – | 5.59 | – | – | – | – | – | – | – | – | – | – | -65 | solubility [31]: < 10 µg/mL; solubility [33]: < 10 µg/mL; logD [36]: 2.89; logD [37]: 2.18; solubility [35]: < 10 µg/mL
6 | CC(C)c1cccc(C(C)C)c1NC(=O)NCC1(c2cccc(CN3CCN(C)CC3)c2)CCCC1 | 209 | -36 | -51 | 313 | 154 | 12 | 3 | 8 | 5.28 | -55 | -66 | -33 | -24 | 239 | -25 | 135 | 60 | 325 | 19 | -21 | IC50 [13]: 16 nM; Non-HDL-C [21]: 195; Change HDL -C [22]: 27%; HDL-C [23]: 15; HDL-C [24]: 12; Non-HDL-C [25]: 227; Change HDL -C [26]: 2%; Change non HDL-C [28]: 3%
